Screening results: PubChem BioAssay, several laboratories
Compounds with a hit are over-represented: about 1.7% of the library has one in this group of screens.
IDE act = human IDE activators in live cells, primary screen, fluorescence polarization, HEK cells, FAbeta-B substrate; activation, % at 5.96 µM; Insulin-degrading enzyme (Homo sapiens), P14735; FAbeta-B cleavage; 0% vehicle, 100% cell-free pure enzyme wells; actives 0.073% (n = 340,000);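 active = activation above the mean of all tested compounds plus 3 SD, set per screening campaign, cut at about 17% in these data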
IDE inh = human IDE inhibitors in live cells, primary screen, fluorescence polarization, HEK cells, FAbetaB substrate; FAbetaB cleavage; AID 434962, 2010; actives 0.41% (n = 320,000); Insulin-degrading enzyme (Homo sapiens), P14735; inhibition, % at 5.59 µM;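 active = percent inhibition above the average of all tested compounds plus 3 SD, set per screening campaign, cut at about 16% in these data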;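 also: IDE supplied by intact live HEK cells; FP after avidin binding of uncleaved biotin substrate so inhibition keeps polarization high; 0% = DMSO wells and 100% = 60 µM reference IDE inhibitor Ii1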
TPT1 inh = Candida albicans TPT1 enzyme inhibitors, primary screen, biochemical, fluorescence polarization; inhibition, % at 5 µM; AID 1962, 2009; tRNA 2'-phosphotransferase TPT1 (Candida albicans SC5314); actives 0.81% (n = 300,000); recombinant caTPT1, FP RNA substrate dephosphorylation;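 active = inhibition above the mean of all tested compounds plus 3 SD, set per screening campaign, cut at about 24% in these data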;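 also: plate controls were DMSO alone for no effect and ferristatin control at 100 nM for full effect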
CSN inh = inhibitors of CSN-mediated cullin deneddylation, primary screen, biochemical, fluorescence polarization, uHTS; Purified CSN, SCF-Nedd8-OG deneddylation; AID 651999, 2013; actives 0.38% (n = 360,000); inhibition, % at 12.5 µM;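 active = pattern-corrected inhibition above about 35%, with an unprinted fluorescence ratio check between 0.5 and 1.5, limit read from the data, passing the limit was not always enough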;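 also: 0% = enzyme with substrate and 100% = substrate without enzyme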
Target sequence (Q92905 whole entry, looked up, one chain of several): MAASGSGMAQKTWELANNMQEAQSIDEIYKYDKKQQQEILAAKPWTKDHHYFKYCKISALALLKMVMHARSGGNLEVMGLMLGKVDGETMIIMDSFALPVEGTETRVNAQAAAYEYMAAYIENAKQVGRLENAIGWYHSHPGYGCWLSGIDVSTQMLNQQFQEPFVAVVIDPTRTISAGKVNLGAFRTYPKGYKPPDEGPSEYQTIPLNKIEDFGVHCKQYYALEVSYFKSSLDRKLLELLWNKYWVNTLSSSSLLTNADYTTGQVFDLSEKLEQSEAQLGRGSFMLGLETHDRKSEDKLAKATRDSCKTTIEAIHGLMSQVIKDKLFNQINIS
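Test system: Human Csn5 produced in HEK293T cells | Compound: 12.5 µM single point | Times: 90 min, room temperature | Signal: Fluorescence polarization readout | Read-out basis: % inhibition of substrate cleavage by Csn5 | Controls: no-enzyme wells high, enzyme-with-substrate wells low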
Rpn11 block = Rpn11 (PSMD14) deubiquitinase inhibitors, primary screen, biochemical, fluorescence polarization, uHTS | 26S proteasome non-ATPase regulatory subunit 14 (Homo sapiens), O00487 | human 26S proteasome, Ub4-pepOG fluorescence polarization; 20S core pre-blocked with epoxomicin | inhibition, % at 20 µM | actives 0.59% (n = 360,000);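 active = inhibition at 20 µM, scaled to each plate's controls, above about 33%, limit read from the data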
HNF4A DNA FP = change in binding of human HNF4A to DNA, primary screen, biochemical, fluorescence polarization, FITC-DNA | 1 h | AID 1224865, 2016 | Hepatocyte nuclear factor 4-alpha (Homo sapiens), P41235 | actives 0.3% (n = 360,000) | activity change, % at 10 µM; in the data active = activity change above about 30%, passing the limit was not always enough
Rpn11 inh conf = Rpn11 (PSMD14) deubiquitinase inhibitors, confirmation, biochemical, fluorescence polarization, single concentration. shares compounds with Rpn11 block. inhibition, % at 20 µM. purified human 26S proteasome, Ub4-pepOG fluorescence polarization; proteasome pretreated with epoxomicin. actives 29% (n = 1,900). AID 602318, 2012
MMP-2 counter = MMP-2 enzyme inhibition, confirmation, counter-screen for RPN11 inhibitor project, biochemical, fluorescence, single concentration; shares compounds with Rpn11 block; recombinant MMP-2, FRET peptide cleavage fluorescence; inhibition, % at 20 µM; actives 4% (n = 1,900); AID 602330, 2012;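 also: human MMP-2 activated beforehand with APMA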
Thrombin FP = bovine thrombin protease inhibition, confirmation, counter-screen for Rpn11 inhibitor project, biochemical, fluorescence polarization, single concentration. shares compounds with Rpn11 block. bovine thrombin cleavage of Ub4-pepOG. inhibition, % at 20 µM. actives 13% (n = 1,900);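 active = mean inhibition at least 40% at 20 µM, or signal 3 deviations below plate average, so some actives read negative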;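 also: plate controls were thrombin with DMSO for no effect and buffer wells lacking thrombin for full effect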
Numbers without * were called inactive. Rule as the data show it, unless noted: active = inhibition above about 40%; inactive = the rest.

Results for O=C(Nc1nc(-c2ccc(F)c(F)c2)cs1)Nc1ccc(F)cc1F ?
IDE act: 2; IDE inh: -2; TPT1 inh: 1; CSN inh: 2; Rpn11 block: 56*; HNF4A DNA FP: 10; Rpn11 inh conf: 79*; MMP-2 counter: -37; Thrombin FP: -13

What do the screens show for `COc1cc(/C=C2\SC(c3ccccc3)=NC2=O)cc(Cl)c1O`?
IDE act: -18; CSN inh: -8; Rpn11 block: 16; HNF4A DNA FP: 4

How did O=C(N/N=C/c1cc(Cl)cc([N+](=O)[O-])c1O)c1ccccc1NS(=O)(=O)c1cccs1 do in these assays?
IDE act: 0; IDE inh: 0; TPT1 inh: 1; CSN inh: -3; Rpn11 block: 41*; HNF4A DNA FP: 9; Rpn11 inh conf: 129*; MMP-2 counter: -20; Thrombin FP: -1

Results for CC(C)Cc1nnc(NC(=O)Cc2cccs2)s1 ?
IDE act: -2; IDE inh: 0; TPT1 inh: 18; CSN inh: 26; Rpn11 block: 52*; HNF4A DNA FP: 23; Rpn11 inh conf: 81*; MMP-2 counter: 31; Thrombin FP: 39

Results for CC(C1SC(=S)NC1=O)C1SC(=S)NC1=O (stereo not given) ?
CSN inh: 38*; Rpn11 block: 53*; HNF4A DNA FP: 4; Rpn11 inh conf: 42*; MMP-2 counter: 24; Thrombin FP: 33

Results for CCN(CC)CCNc1nc(-c2ccccc2)c2c(c1C#N)CC(C)(C)OC2 ?
IDE act: 8; IDE inh: -8; TPT1 inh: -3; CSN inh: 2; Rpn11 block: -1; HNF4A DNA FP: 0

What do the screens show for `CCN1/C(=C\C=C2\C(=O)N(c3ccccc3)C(=S)N2C)Sc2ccccc21`?
IDE act: 1; CSN inh: 3; Rpn11 block: 48*; HNF4A DNA FP: 8; Rpn11 inh conf: -2; MMP-2 counter: 0; Thrombin FP: -5

Results for Nc1ccc(C(=O)N/N=C/c2ccc(N3CCOCC3)s2)cc1 ?
IDE act: -2; IDE inh: 11; CSN inh: 3; Rpn11 block: 6; HNF4A DNA FP: 3

How did CC(=O)c1ccccc1NC(=O)Cn1c(=O)cnc2ccccc21 do in these assays?
IDE act: -2; IDE inh: 4; TPT1 inh: 21; CSN inh: -1; Rpn11 block: 41*; HNF4A DNA FP: 9; Rpn11 inh conf: -9; MMP-2 counter: 3; Thrombin FP: 12
